ABCG2 inh = inhibitors of human ABCG2 transporter, ABCB1 counter-screen | 190,000 tested, 0.1% active | inhibition, % at 6.6 µM | Q9UNQ0 | AID 1325 | IgMXP3 cells, JC-1 efflux, flow cytometry;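 active = inhibition above 80%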
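material = IgMXP3 (ABCG2) plus far-red-tagged CCRF-Adr (ABCB1) cells | amount = 3 million cells/mL, equal mix of both lines | also added = JC-1 transporter substrate | dosing = one concentration, 6.6 µM final | schedule = 10 min at 25 °C | measured by = flow cytometric JC-1 green MFI at 530 nm | read-out basis = percent efflux inhibition, scaled nicardipine 100% to DMSO 0%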
PMI act satM6P = increases human PMI activity with near-saturating mannose 6-phosphate | P34949 | coupled PMI enzyme assay, resazurin fluorescence, 20 min; stronger effect = higher value; 1 = untreated enzyme, 0 = substrate-free blank | activation factor at 20 µM | 190,000 tested, 0.34% active;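 active = activation factor of 2 or more at 20 µM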
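Material: human phosphomannose isomerase with PGI, G6PDH, diaphorase coupling enzymes / Reagent: Man-6-P substrate 1.0 mM / Dosing: single compound dose of 20 µM, 1% DMSO final / Incubation: enzyme reaction with compound 20 min at room temperature / Signal: resorufin fluorescence (Ex 544/Em 590 nm) from resazurin via diaphorase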
KCC2 mod = modulators of human KCC2 chloride dependent transport | Q9H2X9 | KCC2 cells, thallium flux FluoZin-2 fluorescence | B-score of Tl+ flux slope (higher = more flux/activation; lower = inhibition) at 10 µM | 190,000 tested, 2.2% active | AID 1456;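 active = thallium flux slope and its plate-corrected score both differing from the plate sample mean at a set confidence after two filtering rounds, in either direction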;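 also: slope of fluorescence scaled to starting intensity during 10 to 20 s after thallium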
ABCB1 block = inhibitors of human ABCB1 transporter, ABCG2 counter-screen. P08183. CCRF-Adr cells, JC-1 efflux, flow cytometry. inhibition, % at 6.6 µM. 190,000 tested, 0.067% active. AID 1326; in the data active = inhibition above about 40%;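 also: higher value means more JC-1 retained so stronger ABCB1 efflux block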
PMI activator = phosphomannose isomerase (human) activation; purified human PMI, coupled resazurin fluorescence, 20 min; stronger effect = higher value; 1 = vehicle control, 0 substrate-free wells; activation factor at 20 µM; 190,000 tested, 0.005% active; AID 1214;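 active = activation factor of 2 or more at 20 µM, relative to plate controls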
ROMK primary = human ROMK K+ channel modulation, primary screen | Tet-inducible ROMK, thallium flux fluorescence; actives lie on both sides | P48048 | 130,000 tested, 2% active | B-score at 10 µM;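 active = signal ratio slope over the read window, or its plate-corrected B-score, at least 3 SD from the plate mean, either direction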;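 also: B-score of the F/F0 ratio slope over 7 to 12 s after thallium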
KCC2 sec1 = confirmation of human KCC2 transport modulators; shares compounds with KCC2 mod; normalised thallium flux (F/F0 slope) at 10 µM; HEK293-KCC2, thallium flux, FluoZin2 fluorescence; stronger effect = higher value; AID 1713; 3,700 tested, 15% active;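 active = thallium flux slope above the same plate's solvent-only control mean plus 3 SD; inconclusive = the two replicate wells disagree; inactive = no significant difference from solvent-only control wells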
KCC2 bumet counter = thallium flux persisting under bumetanide in KCC2 cells, counter-screen secondary assay; normalized thallium flux at 10 µM; HEK293-KCC2 + bumetanide/ouabain, thallium flux FluoZin2; stronger effect = higher value; shares compounds with KCC2 mod; 3,700 tested, 49% active;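 active = thallium entry rate above the same plate's blocked-transporter control wells by more than 3 SD; inconclusive = the two repeat wells disagree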;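 also: raw slope of fluorescence over initial fluorescence between 10 and 20 s after thallium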
KCC2 secondary2 = confirmation of human KCC2 transport modulators. shares compounds with KCC2 mod. HEK293-KCC2, thallium flux FluoZin2 fluorescence; actives lie on both sides; F/F0 rise rate, 10–20 s post-thallium. normalized thallium flux at 10 µM. 3,700 tested, 23% active. AID 1715;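 active = thallium flux slope more than 3 SD above or below the plate's solvent-only control mean, mostly below; inconclusive = the two repeat wells disagreed; inactive = no significant shift from solvent-only controls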
HEK counter1 = parental HEK flux effect, counter-screen; shares compounds with KCC2 mod; HEK293 parental cells, thallium flux FluoZin2, ouabain; baseline-ratio fluorescence slope, 10–20 s after thallium; thallium flux rate (normalised fluorescence) at 10 µM; 3,700 tested, 46% active;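 active = thallium flux rate significantly above the same plate's solvent-only control wells, beyond their mean plus 3 SD; inconclusive = the two replicate wells gave conflicting results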
KCC2 retest ouab = modulates human KCC2 on retest with ouabain | shares compounds with KCC2 mod | HEK293-KCC2, thallium flux FluoZin2 fluorescence; bidirectional: low = inhibitor, high = activator | raw Tl+ flux slope (below DMSO = inhibition, above = activation) at 10 µM | 3,700 tested, 48% active;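 active = thallium flux slope beyond 3 SD from same-plate DMSO control mean in most replicates, usually higher, sometimes lower; inconclusive = repeat tests gave conflicting results; inactive = no significant difference from controls in most replicates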;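 also: slope of initial-normalized fluorescence between seconds 10 and 20 after thallium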
HEK293 Tl flux2 = parental HEK flux effect, counter-screen 2. shares compounds with KCC2 mod. HEK293 parental, thallium flux FluoZin-2 fluorescence slope. thallium flux slope at 10 µM. 3,700 tested, 33% active. AID 1718;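 active = thallium flux slope above the same plate's solvent-control mean plus 3 SD in both duplicate wells; inconclusive = duplicate wells that disagreed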;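 also: run without ouabain in cells lacking the KCC2 cotransporter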
Hits are given with their value. Only some compounds are listed: those with a hit (about 3.3% of all), similar ones and a draw of the others.

Screening Nc1ccnc(Oc2ccc(F)cc2)c1 returned ABCG2 inh inactive, PMI act satM6P inactive, KCC2 mod inactive, PMI activator inactive and ROMK primary inactive.
`O=C1CNC(=S)N1c1nc2ccccc2s1` gave KCC2 mod 5.3, ROMK primary inactive, KCC2 sec1 inactive, KCC2 bumet counter 0.01, KCC2 secondary2 inactive, HEK counter1 0.011, KCC2 retest ouab inactive and HEK293 Tl flux2 0.012.
For CCCN1C(=O)/C(=C/c2ccc3c(c2)OCO3)NC1=S the results were ABCG2 inh inactive, PMI act satM6P inactive, KCC2 mod 44.9, ABCB1 block inactive, PMI activator inactive, ROMK primary inactive, KCC2 sec1 0.0257, KCC2 bumet counter 0.071, KCC2 secondary2 inactive, HEK counter1 0.092, KCC2 retest ouab 0.0602 and HEK293 Tl flux2 0.0219.
O=C(CSc1nc2cc(Cl)ccc2s1)Nc1cccc(S(=O)(=O)N2CCOCC2)c1 was read as ABCG2 inh inactive, PMI act satM6P inactive, KCC2 mod 3.1, ABCB1 block inactive, PMI activator inactive, ROMK primary inactive, KCC2 sec1 inactive, KCC2 bumet counter 0.015, KCC2 secondary2 inactive, HEK counter1 inconclusive, KCC2 retest ouab 0.026 and HEK293 Tl flux2 inconclusive.
For Cn1c(SCC(=O)Nc2nc3c(s2)CCCC3)nnc1-c1ccccc1 the results were ABCG2 inh inactive, PMI act satM6P inactive, KCC2 mod -4.8, ABCB1 block inactive, PMI activator inactive, KCC2 sec1 inactive, KCC2 bumet counter inactive, KCC2 secondary2 0.023, HEK counter1 inactive, KCC2 retest ouab 0.018 and HEK293 Tl flux2 inactive.
Cc1nnn(-c2nonc2N)c1C(=O)N/N=C/c1ccccc1O was read as ABCG2 inh inactive, PMI act satM6P inactive, KCC2 mod inactive, ABCB1 block inactive and PMI activator inactive.
Screening C=CCn1c(=S)[nH]c2sccc2c1=O returned ABCG2 inh inactive, PMI act satM6P inactive, KCC2 mod 7.8, ABCB1 block inactive, PMI activator inactive, ROMK primary inactive, KCC2 sec1 inactive, KCC2 bumet counter 0.015, KCC2 secondary2 inactive, HEK counter1 0.017, KCC2 retest ouab inconclusive and HEK293 Tl flux2 0.019.
For COCCN1C(=O)C(O)=C(C(=O)c2ccco2)C1c1cccc(Oc2ccccc2)c1 (configuration not stated) the results were ABCG2 inh inactive, PMI act satM6P inactive, KCC2 mod -6.94, ABCB1 block inactive, PMI activator inactive, KCC2 sec1 inactive, KCC2 bumet counter inactive, KCC2 secondary2 inconclusive, HEK counter1 0.00631, KCC2 retest ouab 0.0165 and HEK293 Tl flux2 inactive.
For O=C(/C=C/c1ccccc1Cl)c1ccc(O)cc1 the results were KCC2 mod inactive.
`O=C1NC(=O)/C(=C/c2ccccc2OCc2ccccc2)S1` gave ABCG2 inh inactive, PMI act satM6P inactive, KCC2 mod -5.68, ABCB1 block inactive, PMI activator inactive, ROMK primary inactive, KCC2 sec1 inactive, KCC2 bumet counter inactive, KCC2 secondary2 inactive, HEK counter1 inactive, KCC2 retest ouab 0.0153 and HEK293 Tl flux2 inconclusive.
`COc1cc(C(=O)NC(=S)NNC(=O)c2ccc3c(c2)OCO3)cc(OC)c1OC` gave KCC2 mod 5.12, ROMK primary inactive, KCC2 sec1 inactive, KCC2 bumet counter 0.0128, KCC2 secondary2 inactive, HEK counter1 inconclusive, KCC2 retest ouab inconclusive and HEK293 Tl flux2 inactive.
Screening Cc1ccc(S(=O)(=O)N/N=C/c2ccc(OCC(=O)NC(C)C)cc2)cc1 returned KCC2 mod inactive.
O=c1oc2ccccc2nc1/C=C(\O)c1ccccc1 was read as KCC2 mod inactive and ROMK primary inactive.
For COCCn1c(N2CCN(c3ccc(OC)cc3)CC2)nc2c1c(=O)n(C)c(=O)n2C the results were ABCG2 inh inactive, PMI act satM6P inactive, ABCB1 block inactive, PMI activator inactive, ROMK primary inactive, KCC2 sec1 inactive, KCC2 bumet counter inactive, KCC2 secondary2 inactive, HEK counter1 inactive, KCC2 retest ouab inactive and HEK293 Tl flux2 inactive.
Cc1cc(=O)[nH]c(S/C=C/c2ccccc2)n1 was read as ABCG2 inh inactive, PMI act satM6P inactive, KCC2 mod inactive, ABCB1 block inactive and PMI activator inactive.
For CC(=O)NN1C(=O)/C(=C/c2ccc(Br)o2)SC1=S the results were ABCG2 inh inactive, PMI act satM6P inactive, KCC2 mod inactive, ABCB1 block inactive and PMI activator inactive.
For CCCC(c1nnnn1CS(=O)(=O)c1ccc(C)cc1)N1CCN(CC)CC1 (configuration not stated) the results were ABCG2 inh inactive, PMI act satM6P inactive, KCC2 mod inactive, ABCB1 block inactive, PMI activator inactive and ROMK primary inactive.
For O=C(N/N=C(\c1ccccc1)c1ccccn1)c1cccc([N+](=O)[O-])c1 the results were ABCG2 inh inactive, PMI act satM6P inactive, KCC2 mod 12, ABCB1 block inactive, PMI activator inactive, KCC2 sec1 inconclusive, KCC2 bumet counter 0.028, KCC2 secondary2 inactive, HEK counter1 0.02, KCC2 retest ouab 0.031 and HEK293 Tl flux2 0.021.
CCN(CC)CCCNc1nc(-c2ccccc2)nc2ccccc12 was read as ABCG2 inh inactive, PMI act satM6P inactive, KCC2 mod inactive, ABCB1 block inactive, PMI activator inactive and ROMK primary inactive.
COc1ccc(S(=O)(=O)N2CCCC2C(=O)Nc2ccc(O)cc2)cc1 (configuration not stated) was read as ABCG2 inh inactive, PMI act satM6P inactive, KCC2 mod inactive, ABCB1 block inactive and PMI activator inactive.
